Numbering of substitutions follows the chain as printed. In names and notes the source's numbering stands. Where two headings read alike, the source gives them in different places.
Columns and labels:
[1] = target: T1, cPAH D139N (Chromobacterium violaceum, UniProt P30967, D139N); experiment: Steady-state kinetics of phenylalanine hydroxylation; type: biochemical
T1 sequence (P30967 1-297 D139N): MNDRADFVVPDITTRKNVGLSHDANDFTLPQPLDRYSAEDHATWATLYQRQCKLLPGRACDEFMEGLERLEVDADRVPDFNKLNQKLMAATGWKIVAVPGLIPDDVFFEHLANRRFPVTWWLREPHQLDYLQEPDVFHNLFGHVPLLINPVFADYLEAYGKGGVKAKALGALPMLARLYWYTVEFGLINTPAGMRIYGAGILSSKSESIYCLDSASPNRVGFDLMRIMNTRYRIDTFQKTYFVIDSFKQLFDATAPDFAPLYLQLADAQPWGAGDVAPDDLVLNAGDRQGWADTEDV

[2] = target: T2, cPAH D139A (Chromobacterium violaceum, UniProt P30967, D139A); experiment: as above; type: biochemical
T2 sequence (P30967 1-297 D139A): T1 sequence (P30967 1-297 D139N) with N139A

[3] = target: T3, cPAH D139E (Chromobacterium violaceum, UniProt P30967, D139E); experiment: as above; type: biochemical
T3 sequence (P30967 1-297 D139E): T1 sequence (P30967 1-297 D139N) with N139E

[4] = target: T1, cPAH D139N; experiment: ITC, L-Phe binding to iron-reconstituted enzyme with excess BH4
[5] = target: T2, cPAH D139A; experiment: as above
[6] = target: T3, cPAH D139E; experiment: as above
[7] = target: T4, cPAH D139K (Chromobacterium violaceum, UniProt P30967, D139K); experiment: as above
T4 sequence (P30967 1-297 D139K): T1 sequence (P30967 1-297 D139N) with N139K

[8] = target: T5, wild-type cPAH (Chromobacterium violaceum, UniProt P30967); conditions: cited from earlier work
T5 sequence (P30967 1-297): T1 sequence (P30967 1-297 D139N) with N139D

[9] = target: T5, wild-type cPAH; experiment: ITC, Fe; type: binding; conditions: anaerobic, 25 °C, 2.5 mM TCEP
Method in brief: (§1)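 Untagged cPAH (wild type or Asp139 point mutant), expressed from pET3a and purified by anion-exchange and size-exclusion chromatography, in apo form. Anaerobic ITC under argon at 25 °C: 500 μM ferrous ammonium sulfate in dialysis buffer with 2.5 mM TCEP titrated into 50 μM protein containing 2.5 mM TCEP. 18 injections of 2 μL, 180 s apart.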

[10] = target: T1, cPAH D139N; experiment: ITC, Fe; type: binding; conditions: anaerobic, 25 °C, 2.5 mM TCEP
Method in brief: as §1

[11] = target: T2, cPAH D139A; experiment: ITC, Fe; type: binding
Method in brief: as §1

[12] = target: T3, cPAH D139E; experiment: ITC, Fe; type: binding
Method in brief: as §1

[13] = target: T4, cPAH D139K; experiment: ITC, Fe; type: binding
Method in brief: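 Untagged apo cPAH D139K, purified by anion-exchange and size-exclusion chromatography. Anaerobic ITC under argon at 25 °C with 2.5 mM TCEP in titrant and in 50 μM protein. FeSO4 titrated at 10-fold excess (500 μM) and again at 20-fold excess over protein. 18 injections of 2 μL, 180 s apart.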

[14] = Steady-state kinetics: turnover; type: biochemical, Chromobacterium violaceum; conditions: for fold lower kcat relative to wild-type cPAH / kcat: enzyme variant as labelled; for kcat: DMPH4 cofactor, 20 °C, pH 7.4
Method in brief: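 Phenylalanine hydroxylation followed by tyrosine formation at 275 nm (ε275 = 1405 L mol−1 cm−1) at 20 ± 1 °C. Enzyme ranged from 1 μM (wild type) to 30 μM (D139A), with 5-fold molar excess of ferrous ammonium sulfate, 5 mM DTT and 1000 units/mL catalase in 0.1 M O2-saturated Na-HEPES, pH 7.4. DMPH4 was varied at 1 mM Phe, and Phe was varied at 350 μM DMPH4. Triplicates were fit to Michaelis–Menten and reported as mean ± SD of three independent experiments.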

[15] = D139N, 1 mM Phe into 50 μM protein, 50 μM FeSO4, 200 μM BH4, anaerobic, 25 °C
[16] = D139A, 1 mM Phe into 50 μM protein, 50 μM FeSO4, 200 μM BH4, anaerobic, 25 °C
[17] = D139E, 1 mM Phe into 50 μM protein, 50 μM FeSO4, 200 μM BH4, anaerobic, 25 °C
[18] = D139K, 1 mM Phe into 50 μM protein, 50 μM FeSO4, 200 μM BH4, anaerobic, 25 °C
[19] = read-out: KM (DMPH), DMPH4 varied at saturated Phe (1 mM), 20 °C, pH 7.4
[20] = 20-fold excess of FeSO4, anaerobic, 25 °C, 2.5 mM TCEP

For N[C@@H](Cc1ccccc1)C(=O)O [L-Phe, phenylalanine], the “fold decrease in kcat/KM for phenylalanine vs wild type” value (shortened to “fold decrease in kcat/KM”) [1] was 17 fold, the “fold decrease in kcat/KM” value [2] was 81 fold and the “fold decrease in kcat/KM” value [3] was 7 fold. The Kd [4] was 37 ± 3.7 µM, the “N (ITC stoichiometry)” value [4, 15] was 0.9 and the ΔH [4, 15] was “–8.5 ± 0.7 kcal mol^–1”. The ΔS [4, 15] was “–8 cal mol^–1”, the Kd [5] was 39 ± 12 µM and the “N (ITC stoichiometry)” value [5, 16] was 1. For the same molecule, the ΔH [5, 16] was “–10.5 ± 1.9 kcal mol^–1”, the ΔS [5, 16] was “–15 cal mol^–1” and the Kd [6] was 55 ± 18 µM. The “N (ITC stoichiometry)” value [6, 17] was 0.6, the ΔH [6, 17] was “–13.2 ± 6.0 kcal mol^–1” and the ΔS [6, 17] was “–25 cal mol^–1”. For the same molecule, the Kd [7] was 31 ± 5 µM, the “N (ITC stoichiometry)” value [7, 18] was 0.8 and the ΔH [7, 18] was “–9.4 ± 1.3 kcal mol^–1”. The ΔS [7, 18] was “–11 cal mol^–1”, the Kd [8] was 37 ± 0.3 µM and the “N (ITC stoichiometry)” value [8] was 0.8. The ΔH [8] was “–7.9 ± 0.8 kcal mol^–1” and the ΔS [8] was “–6 cal mol^–1”.

CC1Nc2nc(N)[nH]c(=O)c2NC1C (stereo not shown) [DMPH, 6,7-dimethyl-5,6,7,8-tetrahydropterine] showed a Km [1, 19] of 262 ± 41 µM, a Km [2, 19] of 254 ± 47 µM and a Km [3, 19] of 236 ± 38 µM.

With O=S(=O)([O-])[O-].O=S(=O)([O-])[O-].[Fe+2].[NH4+].[NH4+] [Fe(II), ferrous ammonium sulfate] the Kd [9] was 0.151 ± 0.03 µM, the “N (ITC stoichiometry)” value [9] was 0.8 and the ΔH [9] was “–4.0 ± 0.1 kcal mol^–1”. For the same molecule, the ΔS [9] was 18 cal mol^–1, the Kd [10] was 0.139 ± 0.06 µM and the “N (ITC stoichiometry)” value [10] was 0.7. For the same molecule, the ΔH [10] was “–4.5 ± 0.3 kcal mol^–1”, the ΔS [10] was 16 cal mol^–1 and the “fold increase in Kd for iron vs wild type” value [11] was about 6 fold. For the same molecule, the Kd ([11]; anaerobic, 25 °C, 2.5 mM TCEP) was 0.944 ± 0.17 µM, the “N (ITC stoichiometry)” value ([11]; anaerobic, 25 °C, 2.5 mM TCEP) was 0.9 and the ΔH ([11]; anaerobic, 25 °C, 2.5 mM TCEP) was “–2.5 ± 0.1 kcal mol^–1”. The ΔS ([11]; anaerobic, 25 °C, 2.5 mM TCEP) was 19 cal mol^–1, the “fold increase in Kd for iron vs wild type” value [12] was about 4 fold and the Kd ([12]; anaerobic, 25 °C, 2.5 mM TCEP) was 0.479 ± 0.17 µM. The “N (ITC stoichiometry)” value ([12]; anaerobic, 25 °C, 2.5 mM TCEP) was 0.8, the ΔH ([12]; anaerobic, 25 °C, 2.5 mM TCEP) was “–1.5 ± 0.1 kcal mol^–1” and the ΔS ([12]; anaerobic, 25 °C, 2.5 mM TCEP) was 24 cal mol^–1. The “fold reduction in binding affinity for iron vs wild type” value [13] was about 500 fold, the “iron binding (ITC isotherm)” value ([13]; 10-fold excess of FeSO4 (500 µM)) was “no binding was observed” and the Kd [13, 20] was 76.5 ± 0.7 µM. The “N (ITC stoichiometry)” value [13, 20] was 1, the ΔH [13, 20] was 1.4 ± 0.6 kcal mol^–1 and the ΔS [13, 20] was 23 cal mol^–1.

B1: D139N (protein, UniProt P30967 1-297, looked up, variant D139N)
Phenylalanine-4-hydroxylase: T1 sequence (P30967 1-297 D139N)
For B1, the “fold lower kcat relative to wild-type cPAH” value [14] was about 16 fold and the kcat [14] was 1.2 ± 0.1 s^–1.

B2: D139K (protein, UniProt P30967 1-297, looked up, variant D139K)
Phenylalanine-4-hydroxylase: T1 sequence (P30967 1-297 D139N) with N139K
With B2 the “catalytic activity (hydroxylation of phenylalanine to tyrosine)” value ([14]; nonenzymatic amounts of protein required for minimal tyrosine formation) was “inactive”.

B3: wild type: wild-type phenylalanine hydroxylase from Chromobacterium violaceum (cPAH) (protein, UniProt P30967 1-297, looked up)
Phenylalanine-4-hydroxylase: T1 sequence (P30967 1-297 D139N) with N139D
Work on B3 yielded a kcat [14] of 18.6 ± 0.1 s^–1.

B4: D139E (protein, UniProt P30967 1-297, looked up, variant D139E)
Phenylalanine-4-hydroxylase: T1 sequence (P30967 1-297 D139N) with N139E
For B4, the “fold lower kcat relative to wild-type cPAH” value [14] was 10 fold and the kcat [14] was 1.9 ± 0.1 s^–1.

B5: D139A (protein, UniProt P30967 1-297, looked up, variant D139A)
Phenylalanine-4-hydroxylase: T1 sequence (P30967 1-297 D139N) with N139A
With B5 the “fold lower kcat relative to wild-type cPAH” value [14] was about 100 fold and the kcat [14] was 0.19 ± 0.01 s^–1.
